Among the data in ChEMBL document CHEMBL1122953, “Synthesis and antiarrhythmic and parasympatholytic properties of substituted phenols. 3. Modifications to the linkage region (region 3)” (1985) are Inhibition, Dose and DOSE values, retold here.

The source made the active and inactive calls. The calls are words filed in the database; no cut-off is given here.

For one test, the species on record is Cavia porcellus. Briefly: Parasympatholytic activity and the % inhibition of guinea pig ileum contractile force at 4 mg/L of base was reported. It is filed as functional. The gist of the method:
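Isolated guinea pig ileum, electrically stimulated so contraction comes from acetylcholine released by postganglionic parasympathetic nerves. After about 60 min equilibration, tension was measured just before and during the steady-state response to drug at 4 mg/L. Result is % inhibition of contractile force.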

For test [1], the species on record is Canis familiaris. The test is described as follows: Antiarrhythmic activity estimated by using the ouabain intoxicated dog model and the active dose of base in ouabain dog was reported. It is filed as functional, Canis lupus familiaris, Heart. The gist of the method:
(§1)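 Dogs; ECG lead II recorded. Ouabain given iv as boluses of 40 µg/kg, then 20 µg/kg 30 min later, then 10 µg/kg every 15 min until a stable ventricular arrhythmia (>95% ectopic ventricular complexes) persisted 15 min. Test drug infused iv at 0.5 mg/kg per min until normal sinus rhythm held at least 10 min. Active dose is the mean of experiments ± SEM.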

The test system of test [2] is Canis familiaris. The test is described as follows: Antiarrhythmic activity estimated by using the ouabain intoxicated dog model and the active dose of base in ouabain dog was reported. at a dose of 10 mg/kg; Not effective. Conditions: Canis lupus familiaris, Heart. Details: dose 10 mg/kg. It is filed as functional, organism-based. In outline:
as §1

Test [3] is filed under the species Canis familiaris. Briefly: Dose at which ouabain dog failed to produce normal sinus rhythm. It is filed as functional, Canis lupus familiaris. In outline:
as §1

Test [4] deals with Canis familiaris. Briefly: Antiarrhythmic activity estimated by using the ouabain intoxicated dog model and the active dose of base in ouabain dog was reported at a dose of 20 mg/kg; Not effective. It is filed as functional, organism-based. The arrangement: dose 20 mg/kg. To be noted: Canis lupus familiaris, Heart. In outline:
as §1

For test [5], the species on record is Canis familiaris. Briefly: Dose at which ouabain dog caused ventricular flutter. The class given is functional, Canis lupus familiaris, Heart. In outline: as §1
For test [6], the species on record is Canis familiaris. Briefly: Antiarrhythmic activity estimated by using the ouabain intoxicated dog model and the active dose of base in ouabain dog was reported; Not effective. The class given is functional, organism-based. Conditions: Canis lupus familiaris; Heart. The gist of the method: as §1

On to `O=C(Nc1ccccc1)c1cc(CN2CCCC2)c(O)c(CN2CCCC2)c1`, for which the Inhibition (usually the relative decrease from the control value, in per cent) in the test listed under Cavia porcellus was 31%. The Dose in the test filed under Canis familiaris [1] is 2.8 mg/kg. For the compound `Cc1ccccc1C(=O)Nc1cc(CN2CCCC2)c(O)c(CN2CCCC2)c1`, the Dose in the test filed under Canis familiaris [1] was 2.7 mg/kg. As to `O=C(c1cc(CN2CCCC2)c(O)c(CN2CCCC2)c1)c1cc(CN2CCCC2)c(O)c(CN2CCCC2)c1`, the DOSE entry in the test on Canis familiaris [2] was “inactive”. Take `O=C(Nc1cc(CN2CCOCC2)c(O)c(CN2CCOCC2)c1)c1ccccc1`: the Dose in the test listed under Canis familiaris [1] is 16.5 mg/kg.

Take `COc1ccc(C(=O)c2cc(CN3CCCC3)c(O)c(CN3CCCC3)c2)cc1`: the Inhibition in the test listed under Cavia porcellus is 12%. Moreover, the Dose in the test listed under Canis familiaris [1] was 4.5 mg/kg. On to `Oc1c(CN2CCCC2)cc(Nc2ccccc2)cc1CN1CCCC1`, for which the results for the Dose in the test filed under Canis familiaris [1] and in the test listed under Canis familiaris [3] were 5 mg/kg and 17.5 mg/kg, respectively. As for `O=C(Nc1nccs1)c1cc(CN2CCCC2)c(O)c(CN2CCCC2)c1`, in the test on Canis familiaris [4], the DOSE result is “inactive”. The compound `Oc1c(CN2CCCC2)cc(Nc2ncnc3ccccc23)cc1CN1CCCC1` [CHANGROLIN] returned an Inhibition in the test listed under Cavia porcellus of 43%. Moreover, the Dose in the test listed under Canis familiaris [1] is 5.5 mg/kg. As to `O=C(c1ccc(Cl)cc1)c1cc(CN2CCCC2)c(O)c(CN2CCCC2)c1`, the Dose in the test listed under Canis familiaris [1] is 4.8 mg/kg. Turning to `O=C(/C=C/c1ccccc1)Nc1cc(CN2CCCC2)c(O)c(CN2CCCC2)c1`, the Dose in the test filed under Canis familiaris [1] is 14 mg/kg; in the test listed under Canis familiaris [5], 8 mg/kg. In the test listed under Cavia porcellus, `CCN(CC)CCNC(=O)c1ccc(N)cc1.Cl` [PROCAINAMIDE HYDROCHLORIDE] gave an Inhibition of 0%. Also, in the test filed under Canis familiaris [1], the Dose is 29 mg/kg. Turning to `O=C(Nc1cc(CN2CCCC2)c(O)c(CN2CCCC2)c1)c1ccccc1`, in the test listed under Canis familiaris [1], the Dose is 3.4 mg/kg. The same measure, in the same setting: the result for `Cc1cccc(C)c1NC(=O)c1cc(CN2CCCC2)c(O)c(CN2CCCC2)c1` reads 4.5 mg/kg. Still for that read-out and setting: the result for `O=C(Nc1ccccc1)Nc1cc(CN2CCCC2)c(O)c(CN2CCCC2)c1` reads 3.6 mg/kg; that for `Cc1ccccc1NC(=O)c1cc(CN2CCCC2)c(O)c(CN2CCCC2)c1`, 2.9 mg/kg. Take `C=C[C@H]1CN2CC[C@H]1C[C@@H]2[C@@H](O)c1ccnc2ccc(OC)cc12` [QUINIDINE]: the Inhibition in the test filed under Cavia porcellus is on record as 62%. Also, the Dose in the test listed under Canis familiaris [1] was 10.5 mg/kg. On the same counts, the results for `CC(C)N(CCC(C(N)=O)(c1ccccc1)c1ccccn1)C(C)C` (configuration not stated) [DISOPYRAMIDE] are 81% and 4.4 mg/kg.

Compound `Cl.Oc1c(CN2CCCC2)cc(OCc2ccccc2)cc1CN1CCCC1` yielded an Inhibition in the test filed under Cavia porcellus of 62%. In addition, the Dose in the test listed under Canis familiaris [1] is 2 mg/kg. In the case of `O=S(=O)(Nc1cc(CN2CCCC2)c(O)c(CN2CCCC2)c1)c1ccccc1`, the Dose in the test filed under Canis familiaris [1] was 10 mg/kg. With `O=C(c1ccccc1)c1cc(CN2CCCC2)c(O)c(CN2CCCC2)c1`, the Inhibition in the test listed under Cavia porcellus amounted to 9%. In the test listed under Canis familiaris [1], the Dose was 2.4 mg/kg. Take `Cl.Oc1c(CN2CCCC2)cc(Cc2ccccc2)cc1CN1CCCC1`: in the test filed under Cavia porcellus, the Inhibition stood at 14.3%. For the same compound, the DOSE result in the test filed under Canis familiaris [6] is “inactive”. Turning to `Cc1cccc(C)c1C(=O)Nc1cc(CN2CCCC2)c(O)c(CN2CCCC2)c1`, in the test listed under Canis familiaris [1], the Dose is 3.2 mg/kg. In the test listed under Cavia porcellus, `O=C(Nc1cc(CN2CCCCC2)c(O)c(CN2CCCCC2)c1)c1ccccc1` gave an Inhibition of 33%. Besides, the Dose in the test filed under Canis familiaris [1] was 3 mg/kg. Taken in the same sequence, the figures for `CN(C(=O)c1ccccc1)c1cc(CN2CCCC2)c(O)c(CN2CCCC2)c1` were 5% and 16.2 mg/kg.
